Experimental data reported in ChEMBL document CHEMBL3785023, “Development and Pharmacological Characterization of Selective Blockers of 2-Arachidonoyl Glycerol Degradation with Efficacy in Rodent Models of Multiple Sclerosis and Pain” (J Med Chem, 2016).
The source made the active and inactive calls.

Legend:
Heart [1] = experiment: Cardiotoxicity in Langendorff-perfused Sprague-Dawley rat heart assessed as time duration of cardiac cycle length at 0.1 uM by ECG analysis (reference value: 238.38 +/- 9.23 milliseconds); type: toxicity, tissue-based
Heart [2] = experiment: Cardiotoxicity in Langendorff-perfused Sprague-Dawley rat heart assessed as time duration of cardiac cycle length at 1 uM by ECG analysis (reference value: 238.38 +/- 9.23 milliseconds); type: toxicity, tissue-based
Heart [3] = experiment: Cardiotoxicity in Langendorff-perfused Sprague-Dawley rat heart assessed as atrioventricular conduction time at 0.01 uM by ECG analysis (reference value: 45.62 +/- 4.49 milliseconds); type: toxicity, tissue-based
Heart [4] = experiment: Cardiotoxicity in Langendorff-perfused Sprague-Dawley rat heart assessed as intraventricular conduction time at 0.001 uM by ECG analysis (reference value: 14.26 +/- 0.71 milliseconds); type: toxicity, tissue-based, Cardiac ventricle
Heart [5] = experiment: Cardiotoxicity in Langendorff-perfused Sprague-Dawley rat heart assessed as time duration of action potential at 0.001 uM by ECG analysis (reference value: 75.65 +/- 0.87 milliseconds); type: toxicity, tissue-based
Heart [6] = experiment: Cardiotoxicity in Langendorff-perfused Sprague-Dawley rat heart assessed as time duration of action potential at 0.1 uM by ECG analysis (reference value: 75.65 +/- 0.87 milliseconds); type: toxicity, tissue-based
Heart [7] = experiment: Cardiotoxicity in Langendorff-perfused Sprague-Dawley rat heart assessed as time duration of action potential at 1 uM by ECG analysis (reference value: 75.65 +/- 0.87 milliseconds); type: toxicity, tissue-based
Heart [8] = experiment: Cardiotoxicity in Langendorff-perfused Sprague-Dawley rat heart assessed as corrected time duration of action potential at 0.01 uM by ECG analysis (reference value: 155.26 +/- 2.96 milliseconds); type: toxicity, tissue-based
Mus musculus [9] = experiment: In vivo inhibition of MAGL in CD-1 mouse assessed as 2-AG level in pawskin at 0.3 mg/kg, ip coadministered with formalin by LC-MS analysis (reference value: 10.8 +/- 1.5 pmol/g); type: functional
Mus musculus [10] = experiment: In vivo inhibition of MAGL in CD-1 mouse assessed as 2-AG level in spinal cord at 0.3 mg/kg, ip coadministered with formalin by LC-MS analysis (reference value: 3.8 +/- 0.4 pmol/g); type: functional
Mus musculus [11] = experiment: Toxicity in CD-1 mouse assessed as changes in normal pain threshold at 3 to 10 mg/kg, po measured up to 60 mins by hot plate test; type: organism-based; settings: in vivo, 1 h
Salmonella typhimurium = experiment: Mutagenicity in Salmonella typhimurium TA100 assessed as increase in number of colonies at 1 uM by Ames test; type: toxicity, organism-based; settings: salmonella enterica subsp. enterica serovar typhimurium
Heart [12] = experiment: Cardiotoxicity in Langendorff-perfused Sprague-Dawley rat heart assessed as heart rate at 1 uM by ECG analysis (reference value: 252.78 +/- 9.28 bpm); type: toxicity, tissue-based
Mus musculus [13] = experiment: Reduction of disease index score in myelin oligodendrocyte glycoprotein (35 to 55)-induced C57BL/6J mouse experimental autoimmune encephalomyelitis model of multiple sclerosis at 3 mg/kg, ip administered post CB2 antagonist/inverse agonist AM630 addition dosed on day 6 postimmunization up to 21 day postimmunization measured from day 12 postimmunization; type: functional, organism-based
In short: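 Female C57BL/6J mice immunized with MOG35-55 were randomly assigned to groups. They received 3 mg/kg i.p. daily from 6 days post-immunization up to 21±1 d.p.i. AM251 or AM630, 1 mg/kg i.p., was given 10 min before each dose for 14 days. Clinical score was recorded daily and as cumulative score, reported as mean ± SEM. Group sizes were 4–9 mice.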

Mus musculus [14] = experiment: Inhibition of demyelination in experimental autoimmune encephalomyelitis C57BL/6J mouse spinal cord at 3 mg/kg, ip administered post CB2 antagonist/inverse agonist AM630 addition by luxol fast blue staining based microscopic analysis; type: functional, organism-based
In short: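 EAE induced in female C57BL/6J mice with MOG35-55, then 3 mg/kg i.p. daily. AM251 or AM630 (1 mg/kg), where used, given 10 min before each dose. Spinal cord white matter stained with Luxol Fast Blue and demyelinated areas assessed by microscopy.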

Mus musculus [15] = experiment: Reduction of IBA1 positive cells in white matter anterior fasciculus of experimental autoimmune encephalomyelitis C57BL/6J mouse spinal cord at 3 mg/kg, ip administered post CB2 antagonist/inverse agonist AM630 addition by immunofluorescence assay; type: functional, organism-based
In short: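 MOG35-55-immunized female C57BL/6J mice were given 3 mg/kg i.p. daily. AM251 or AM630, each at 1 mg/kg, was given 10 min before each dose. Iba1 immunofluorescence with DAPI was done on spinal cord white matter (anterior fasciculus). Positive cells were counted per optic field. One-way ANOVA with Bonferroni test.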

Mus musculus [16] = experiment: Antinociceptive activity in CD-1 mouse assessed as inhibition of formalin-induced pain response at 0.1 to 0.3 mg/kg, ip dosed 10 mins before formalin injection measured during late phase; type: functional, organism-based
In short: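 Male CD-1 mice, n = 6 per group, injected with formalin (1.25% in saline, 30 μL) into the dorsal hind paw. Inhibitor (0.1 or 0.3 mg/kg i.p. in 0.5% DMSO/saline) given 10 min before formalin. Where used, AM251 or AM630 (1 mg/kg i.p.) given 10 min before the inhibitor. Time spent lifting, licking, shaking or flinching the injected paw recorded every 5 min over 60 min.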

Mus musculus [17] = experiment: Analgesic activity in po dosed CD-1 mouse model of oxaliplatin-induced neuropathic pain assessed as reversal of lowering of threshold to cold stimuli administered on day 14 after oxaliplatin addition by cold plate test; type: functional, organism-based
[18] = biological target: T1, Lysophosphatidylserine lipase ABHD12 (Rattus norvegicus) (UniProt Q6AYT7); experiment: Inhibition of ABHD12 in rat brain membranes up to 500 nM preincubated for 20 mins followed by fluorophosphonate-rhodamine addition measured after 30 mins by competitive affinity based proteomic profiling assay; type: cell membranes; settings: Membrane
T1 sequence (whole entry): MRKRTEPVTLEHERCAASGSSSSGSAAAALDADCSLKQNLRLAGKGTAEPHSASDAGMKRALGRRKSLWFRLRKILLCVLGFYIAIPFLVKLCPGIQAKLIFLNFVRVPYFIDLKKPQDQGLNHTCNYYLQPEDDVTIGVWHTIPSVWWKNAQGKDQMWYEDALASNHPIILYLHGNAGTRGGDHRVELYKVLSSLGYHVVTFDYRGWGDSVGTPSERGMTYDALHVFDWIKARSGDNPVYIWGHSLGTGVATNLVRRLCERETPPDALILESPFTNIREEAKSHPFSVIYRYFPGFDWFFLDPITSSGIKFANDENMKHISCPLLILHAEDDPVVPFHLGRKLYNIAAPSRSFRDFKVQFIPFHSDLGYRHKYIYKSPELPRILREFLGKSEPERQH
In short: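 Rat brain membranes (1 mg/mL) preincubated with 1–1000 nM inhibitor or DMSO for 20 min at 37 °C. FP-rhodamine then added and incubated a further 30 min at 37 °C. Samples run on SDS-PAGE and serine hydrolase bands quantified by in-gel fluorescence.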

Row | SMILES | Time (Heart [1]) | Time (Heart [2]) | Time (Heart [3]) | Time (Heart [4]) | Time (Heart [5]) | Time (Heart [6]) | Time (Heart [7]) | Time (Heart [8]) | Activity (Mus musculus [9]) | Activity (Mus musculus [10]) | Activity (Mus musculus [11]) | Activity (Salmonella typhimurium) | Activity (Heart [12]) | Activity (Mus musculus [13]) | inhibition (Mus musculus [14]) | Activity (Mus musculus [15]) | inhibition (Mus musculus [16]) | Activity (Mus musculus [17]) | inhibition [18]
1 | O=C1[C@H](c2ccc(F)cc2)[C@@H](c2ccc3c(c2)OCO3)N1C1CCN(C(=O)n2cncn2)CC1 (racemic) [listing 1 of 2 here] | 238.15 ms | 235.48 ms | 46.46 ms | 14.02 ms | 76.38 ms | 75.36 ms | 76.02 ms | 156.3 ms | 14.1 pmol/g | 6.6 pmol/g | Non-toxic | Non-toxic | 255.5 bpm | – | – | – | – | – | –
2 | O=C1[C@H](c2ccc(F)cc2)[C@@H](c2ccc3c(c2)OCO3)N1C1CCN(C(=O)n2cncn2)CC1 (racemic) [listing 2 of 2 here] | – | – | – | – | – | – | – | – | – | – | – | – | – | inactive | inactive | inactive | Active | Dose-dependent effect | inactive
